Assay outcomes deposited in PubChem by several laboratories.
The list is not random: actives were taken first. Their share in the collection is about 1.6%.
PKA-R1A activ: PKA-R1A complex activation; P00514+P68181; PKA-R1A dissociation, Cy5-IP20 fluorescence polarization; scaled: DMSO 0%, 113 µM cGMP 100%; activation, % at 11.4 µM; 0.083% of 340,000 active; AID 504707;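 active = percent activation above the mean of all tested compounds plus 3 SD, cut at about 19% in these data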;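 also: higher means more PKAc released from R1A so a rise in polarization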
PKA-R2B activ: activators of human PKA-R2B complex; PKA-R2B holoenzyme dissociation, Cy5-IP20 fluorescence polarization; R2B truncated from residue 108, S112A mutant; 0% DMSO only, 100% 113 µM cGMP; AID 504700; activation, % at 11.4 µM; 0.079% of 340,000 active; P22694+P31323;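 active = activation above a cutoff set at the mean over all compounds plus 3 SD, cut at about 18% in these data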;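 also: higher means more holoenzyme dissociation and a rise in polarization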
CSN inh: CSN deneddylation inhibition. Q92905. Purified CSN, SCF-Nedd8-OG deneddylation, fluorescence polarization. inhibition, % at 12.5 µM. 0.38% of 360,000 active;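 active = pattern-corrected inhibition above about 35%, with an unprinted fluorescence ratio check between 0.5 and 1.5, limit read from the data, passing the limit was not always enough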;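 also: 0% = enzyme with substrate and 100% = substrate without enzyme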
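Material: purified human Csn5 enzyme expressed in HEK293T cells / Medium: Tris buffer pH 7.5, NaCl, DTT, Tween-20, trehalose, ovalbumin / Compound dosing: 12.5 µM single point / Schedule: 90 min incubation of compound, enzyme and substrate at room temperature / Signal: fluorescence polarization of the substrate / Control set: no-enzyme wells high, enzyme-with-substrate wells low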
HNF4A DNA FP: change in binding of human HNF4 alpha to DNA. AID 1224865. P41235. HNF4a-FITC DNA binding, fluorescence polarization, 1 h. 0.3% of 360,000 active. activity change, % at 10 µM; in the data active = activity change above about 30%, passing the limit was not always enough
Rpn11 block: inhibitors of human proteasome Rpn11. calls only at 20 µM. human 26S proteasome, Ub4-pepOG fluorescence polarization; 20S core pre-blocked with epoxomicin. 0.59% of 360,000 active. O00487;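 active = inhibition at 20 µM, scaled to each plate's controls, above about 33%, limit read from the data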
TPT1 inhibitor: blocks Candida albicans tRNA 2'-phosphotransferase. 0.81% of 300,000 active. recombinant caTPT1, FP RNA substrate dephosphorylation. inhibition, % at 5 µM;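 active = inhibition above the mean of all tested compounds plus 3 SD, set per screening campaign, cut at about 24% in these data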;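 also: plate controls were DMSO alone for no effect and ferristatin control at 100 nM for full effect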
Rpn11 inh conf: Rpn11 inhibition confirmation, single concentration | inhibition, % at 20 µM | purified human 26S proteasome, Ub4-pepOG fluorescence polarization; proteasome pretreated with epoxomicin | shares compounds with Rpn11 block | 29% of 1,900 active
MMP-2 inh: MMP-2 (human) inhibition counter-screen | AID 602330 | inhibition, % at 20 µM | 4% of 1,900 active | shares compounds with Rpn11 block | recombinant MMP-2, FRET peptide cleavage fluorescence;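 also: human MMP-2 activated beforehand with APMA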
Thrombin FP: counter-screen for RPN11 inhibitors: inhibition of bovine thrombin; shares compounds with Rpn11 block; bovine thrombin cleavage of Ub4-pepOG, fluorescence polarization; inhibition, % at 20 µM; 13% of 1,900 active; AID 602333;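 active = mean inhibition at least 40% at 20 µM, or signal 3 deviations below plate average, so some actives read negative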;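 also: plate controls were thrombin with DMSO for no effect and buffer wells lacking thrombin for full effect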
Target sequence (P00735 whole entry, looked up): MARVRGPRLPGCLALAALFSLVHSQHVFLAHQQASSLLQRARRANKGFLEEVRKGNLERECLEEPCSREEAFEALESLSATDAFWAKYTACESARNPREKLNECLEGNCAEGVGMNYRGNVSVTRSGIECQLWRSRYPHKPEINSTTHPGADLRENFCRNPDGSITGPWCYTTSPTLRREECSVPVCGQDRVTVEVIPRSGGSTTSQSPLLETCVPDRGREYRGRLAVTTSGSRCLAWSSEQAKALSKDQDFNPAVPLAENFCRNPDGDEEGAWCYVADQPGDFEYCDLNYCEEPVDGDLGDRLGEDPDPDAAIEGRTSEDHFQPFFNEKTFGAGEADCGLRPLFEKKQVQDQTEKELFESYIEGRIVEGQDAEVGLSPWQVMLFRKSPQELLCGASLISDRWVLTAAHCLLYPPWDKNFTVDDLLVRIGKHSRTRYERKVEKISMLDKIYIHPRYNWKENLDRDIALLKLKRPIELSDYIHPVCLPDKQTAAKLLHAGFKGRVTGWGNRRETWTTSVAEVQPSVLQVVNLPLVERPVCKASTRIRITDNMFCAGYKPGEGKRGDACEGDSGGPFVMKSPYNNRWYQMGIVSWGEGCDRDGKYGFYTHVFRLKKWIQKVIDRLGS
* marks the source's active call; other numbers are inactive results; i = inactive; . = not tested or not shown; + = active, no number. Rule as the data show it, unless noted: active = inhibition above about 40%; inactive = the rest.

SMILES	PKA-R1A activ	PKA-R2B activ	CSN inh	HNF4A DNA FP	Rpn11 block	TPT1 inhibitor	Rpn11 inh conf	MMP-2 inh	Thrombin FP
CC(=O)NCCN=C(C)c1sc2ccccc2c1O	8	0	0	-3	i	1	.	.	.
Cc1ccsc1/C=N/n1c(-c2cc(-c3ccccc3)n[nH]2)n[nH]c1=S	-13	-10	6	-5	+	-2	100*	20	14
Cc1ccc(S(=O)(=O)c2c(N)n(CCCN(C)C)c3nc4ccccc4nc23)cc1	-15	-9	2	1	i	-3	.	.	.
CC(=O)N/C(=C\c1ccccc1)C(=O)OCC(=O)N(C)C1CCS(=O)(=O)C1 (stereo unspecified)	2	1	2	2	i	.	.	.	.
COc1ccc(/C(C)=N/NC(=O)c2nnn(-c3nonc3N)c2-c2ccccc2)cc1	-9	15	8	8	+	-1	93*	0	-11
O=C(Nc1ccccc1-c1nc2ccccc2s1)C1=COCCO1	5	-2	3	-5	+	-2	4	10	-12
Cc1cccc(OCCCC(=O)N2CCCCCC2)c1C	0	4	4	6	+	.	-16	-1	-18
C[C@]12c3[nH]c4cc(-c5ccco5)ccc4c3CCN1C(=O)[C@@H](CC(=O)NCC13CC4CC(CC(C4)C1)C3)C[C@@H]2C(=O)N1CCCCC1	-2	-1	23	6	+	.	-6	5	-10
Cc1cccc(NC(=O)CSCC(=O)Nc2ccc(S(=O)(=O)N3CCCC3)cc2)c1	-6	-3	0	3	i	0	.	.	.
COc1cc(/C=C2\C=CC(=O)O2)cc(OC)c1	-5	15	14	22	+	24	22	-4	9
Cc1ccc(NC(=O)c2ccc(NCCCN3CCOCC3)c([N+](=O)[O-])c2)cc1Cl	-2	-4	-16	3	i	-2	.	.	.
CCc1ccc(CNC(=O)C2CCCN(c3nnc(C)c4c(C)n(-c5ccccc5)nc34)C2)cc1 (stereo unspecified)	-5	-6	13	19	+	17	27	-136	-5
O=C(c1cccn(Cc2ccc(Cl)c(Cl)c2)c1=O)N1CCOCC1	-6	-5	-2	70*	+	0	1	-16	-5
COc1ccc(COc2ccsc2C(=O)Nc2ccc(Cl)c(Cl)c2)cc1	-7	8	-3	1	+	3	9	-20	-13
CCOC(=O)/C(C#N)=C/c1cc(C)n(-c2ccccc2)c1C	-22	-11	0	-1	i	4	.	.	.
Cc1ccc(CNC(=O)Cn2nnc(C(=O)Nc3cccc(C)c3C)c2N)cc1	6	-4	4	1	i	0	.	.	.
CSc1nc(-c2ccc(Cl)cc2)c(C#N)c(=O)n1C	-15	-11	-8	-2	i	3	.	.	.
O=C(O)c1cccc(N2C(=O)c3ccc(C(=O)c4cccc([N+](=O)[O-])c4)cc3C2=O)c1	-1	-1	-1	-8	i	1	.	.	.
O=C(CCN1C(=O)/C(=C/c2ccccc2Cl)SC1=S)Nc1ccccc1C(=O)O	3	-1	9	-4	i	-2	.	.	.
CCn1c(=O)c2[nH]c(Cl)nc2n(CC)c1=O	10	7	4	-6	i	.	.	.	.
CC1(C)NC(=O)N(CCC(=O)Nc2ccc(C(C)(C)C)cc2)C1=O	2	-1	-5	-5	i	.	.	.	.
CCC1CN(C(=O)N2CCC(C(=O)NCc3cccc(F)c3)CC2)c2ccccc2O1 (stereo unspecified)	-6	-7	-1	5	i	3	.	.	.
COc1ccc(/C=C/C(=O)c2ccc(C(=O)/C=C/c3ccc(OC)c(OC)c3)cc2)cc1OC	0	10	24	13	+	.	36	-20	2
COc1ccc(N/C=C2/Sc3ccccc3NC2=O)cc1	-3	-5	-1	0	i	-3	.	.	.
COc1cccc(C(=O)Nc2cccc(-c3ccccc3)c2)c1	-4	-13	-3	-20	+	1	4	5	-6
SMILES	PKA-R1A activ	PKA-R2B activ	CSN inh	HNF4A DNA FP	Rpn11 block	TPT1 inhibitor	Rpn11 inh conf	MMP-2 inh	Thrombin FP
CCC(=O)Nc1c(C#N)c2nc3ccccc3nc2n1C1CCCCC1	-6	-2	32	12	+	1	6	-29	-5
CCc1cnccc1CCC(=O)Nc1ccccc1C	1	15	3	-1	i	-3	.	.	.
O=C(Nc1ccc(-c2nnc(-c3ccccc3)o2)cc1)C(F)(F)F	-13	-11	-1	4	+	-5	-24	-14	-20
Nc1cccn2c(-c3ccc(Cl)c(Cl)c3)cnc12	-6	-8	22	31	+	18	32	-15	4
Cc1nn(-c2ccccc2)c(N2CCCC2)c1/C=C1\N=C(c2ccc(F)cc2)OC1=O	1	6	5	2	+	7	-16	-12	-20
CC(C)(C)OC(=O)[C@H](Cc1ccccc1)NC(=O)c1[nH]cnc1C(=O)Nc1ccccc1F	-14	-1	0	2	i	.	.	.	.
O=C(CCNC(=O)c1ccc([N+](=O)[O-])cc1)Nc1ccc(F)c(F)c1F	0	-9	0	0	i	-1	.	.	.
CCOC(=O)C1=C(C)Nc2nnnn2C1c1cccc(OC)c1OC (stereo unspecified)	3	-4	1	19	+	0	0	-34	-9
C=C(C)CSc1nc2sc3c(c2c(=O)n1C1CCCCC1)CCN(C)C3	-7	-4	2	15	+	19	18	-22	6
CCc1cc2c(N=Nc3c(O)[nH]c4ccccc34)ncnc2s1	8	1	6	23	.	4	.	.	.
O=[N+]([O-])c1ccc(O)c(/C=N/NC2=NS(=O)(=O)c3ccccc32)c1	-13	2	8	15	+	3	90*	22	30
CC(C)N1C(=O)C(=O)N(CC(=O)N(C)c2ccccc2)C1=O	-4	1	1	-4	i	.	.	.	.
Cc1ccc(-c2csc(NC(=O)CN3CCOCC3)n2)cc1C	-3	-2	-2	0	i	-3	.	.	.
